RBBP9 inhibitor = blocks human serine hydrolase RBBP9. 220,000 compounds, 0.2% hits. O75884. recombinant RBBP9, FP-Rh probe fluorescence polarization. inhibition, % at 7.94 µM;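 active = inhibition above the campaign mean of all tested compounds plus 3 SD, cut at about 14% in these data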;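 note: plate controls were DMSO wells with RBBP9 for no effect and wells lacking RBBP9 protein for full effect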
Target sequence (O75884 whole entry, looked up): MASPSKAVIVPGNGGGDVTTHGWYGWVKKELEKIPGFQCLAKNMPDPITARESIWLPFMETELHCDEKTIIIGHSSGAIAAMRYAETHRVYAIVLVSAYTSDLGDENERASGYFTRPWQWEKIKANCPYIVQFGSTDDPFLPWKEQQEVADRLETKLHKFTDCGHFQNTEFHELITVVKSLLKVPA
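System: RBBP9 protein / Quantity: 2.5 µM RBBP9 dispensing solution, before mixing / Also added: Serine-hydrolase probe FP-Rh, 375 nM pre-mixing / Dosing: 7.94 µM single dose, 0.794% DMSO / Timing: enzyme-compound preincubation 30 min, then probe labeling 45 min, 25 °C / Signal: FP readout at 525/598 nm / Controls: DMSO-treated enzyme wells and wells lacking RBBP9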
Runt-SMMHC FRET = Runt domain-CBFb-SMMHC interaction inhibition | Cerulean-Runt/Venus-CBFb-SMMHC FRET ratio 530/480, 1 h | AID 1434 | 220,000 compounds, 0.74% hits | Q01196+Q13951 | inhibition, % at 20 µM;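 active = mean inhibition across duplicate retests at 20 µM reaching about 50%, limit read from the data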;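 note: 0% = DMSO wells and 100% = wells with excess untagged CBFb-SMMHC; inhibitors lower the FRET ratio by blocking Runt binding to CBFb-SMMHC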
RanGTP-Imp inh = disruptors of Ran-importin-beta complex formation – biochemical, FRET, CFP-Ran, YFP-importin-beta, homogeneous, primary screen. cell-free CFP-Ran/YFP-importin-beta FRET ratio. inhibition, % (no concentration beside the values). 300,000 compounds, 1.1% hits;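 active = more than half of the replicate wells show a fall in the fluorescence ratio signal beyond about 16%, limit read from the data, passing the limit was not always enough; inconclusive = exactly half of the replicate wells pass the set limit; inactive = fewer than half of replicates pass the limit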;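 note: 0% = DMSO wells and 100% = Ran loaded with GDP instead of GTP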
Hck-Nef inh = blocks Nef-activated human Hck kinase | P08631 | Recombinant Hck-YEEI plus Nef, Z-Lyte FRET kinase assay | inhibition, % at 20 µM | 220,000 compounds, 0.68% hits | AID 463187;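 active = Hck-Nef kinase inhibition above about 50%, limit read from the data; inactive = inhibition below that limit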;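 note: 0% = DMSO with Hck plus Nef and 100% = Hck alone without Nef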
Target sequence (P08631 whole entry, looked up): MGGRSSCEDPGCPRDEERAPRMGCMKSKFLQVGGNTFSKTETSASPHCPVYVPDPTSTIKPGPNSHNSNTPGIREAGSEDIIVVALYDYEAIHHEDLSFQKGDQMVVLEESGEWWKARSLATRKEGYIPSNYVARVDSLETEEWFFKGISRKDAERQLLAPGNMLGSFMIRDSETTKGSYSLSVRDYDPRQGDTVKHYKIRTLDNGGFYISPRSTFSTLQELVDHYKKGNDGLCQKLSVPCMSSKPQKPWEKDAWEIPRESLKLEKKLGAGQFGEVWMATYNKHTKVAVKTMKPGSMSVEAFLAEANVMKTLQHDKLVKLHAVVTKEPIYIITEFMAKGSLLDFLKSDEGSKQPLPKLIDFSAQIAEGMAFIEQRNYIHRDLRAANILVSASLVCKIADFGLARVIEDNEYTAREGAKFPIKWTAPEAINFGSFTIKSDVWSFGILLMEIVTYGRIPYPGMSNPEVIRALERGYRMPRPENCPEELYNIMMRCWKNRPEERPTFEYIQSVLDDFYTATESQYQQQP
Runt-CBFb FRET = inhibitors of human RUNX1 Runt domain binding to CBFb; Q01196+Q13951; Cerulean-Runt/Venus-CBFb FRET ratio 530/480, 1 h; inhibition, % at 20 µM; 220,000 compounds, 0.46% hits; AID 1496;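 active = inhibition over about 50% at 20 µM in the single-dose screen, limit read from the data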;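 note: 0% = DMSO wells and 100% = excess unlabeled CBFb competitor control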
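Measured by: fluorescence energy transfer, 422 nm excitation, 530/480 nm emission; test system: Cerulean-tagged RUNX1 Runt domain (FRET donor) fusion protein; buffer or medium: Tris pH 7.5 buffer with BSA; compound: one dose, 20 µM compound, 1% DMSO; times: two 1 h room-temperature incubations shielded from light; benchmarks: unlabeled CBFb 5 µM, positive control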
PfM18AAP inh-1 = blocks P. falciparum M18 aspartyl aminopeptidase; recombinant PfM18AAP, H-Glu-NHMec fluorogenic cleavage; inhibition, % at 7.35 µM; 290,000 compounds, 1.2% hits; AID 1822;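 active = inhibition above the campaign mean inhibition over all tested compounds plus 3 SD, cut at about 28% in these data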;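 note: 0% = plate median of test compound wells and 100% = 2 mM ZnCl2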
RBBP9 confirm = human RBBP9 inhibition, confirmation. inhibition, % at 7.94 µM. recombinant RBBP9, FP-Rh probe fluorescence polarization. shares compounds with RBBP9 inhibitor. 410 compounds, 36% hits;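 active = inhibition above the hit cutoff derived for the primary screen, cut at about 15% in these data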;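 note: 0% = RBBP9 with DMSO and 100% = wells lacking RBBP9 protein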
PfM18AAP inh-2 = PfM18AAP inhibition, confirmation; shares compounds with PfM18AAP inh-1; AID 2170; 2,400 compounds, 28% hits; recombinant PfM18AAP, H-Glu-NHMec fluorogenic cleavage; inhibition, % at 7.35 µM;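 active = mean inhibition over replicate wells above the hit cutoff set for the earlier primary screen, cut at about 29% in these data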;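 note: 0% = median of test compound wells and 100% = 2 mM ZnCl2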
CTSL1 confirm = counter-screen for PFM18AAP inhibitors: confirmation of human cathepsin L inhibitors; shares compounds with PfM18AAP inh-1; purified cathepsin L1, Z-Leu-Arg-MCA fluorescence; inhibition, % at 5.96 µM; 2,400 tested, under 10 active;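 active = average inhibition across replicates above the hit cutoff set in the earlier primary screen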;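 note: 0% = median of test compound wells and 100% = Z-Phe-Ala-diazomethylketone 1 µM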
YIC counter = counter-screen: alters YIC FRET probe signal. shares compounds with RanGTP-Imp inh. Purified YIC probe, intramolecular FRET ratio YFP/CFP. IC50, µM. 1,000 compounds, 40% hits;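 active = fitted half-maximal inhibitory concentration no more than tenfold above the top dose tested; inconclusive = flat fit with 30 to 70% activity, or poor fit; inactive = half-maximal concentration beyond tenfold above the top dose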
Hck Nef conf = confirmation of Hck-Nef kinase inhibitors; shares compounds with Hck-Nef inh; Recombinant Hck-YEEI:Nef, Z-Lyte FRET kinase assay; calls only at 10 µM; 1,300 compounds, 28% hits;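 active = average inhibition of at least 50%, with Z-scores no higher than 3 in both the phospho-tyrosine peptide and fluorescence counterscreens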
* hit, by the source's call; i = inactive; ? = inconclusive; · = not tested or not shown; + = active, no number. The list is not random: actives were taken first. Their share in the collection is about 2.9%.

SMILES	RBBP9 inhibitor	Runt-SMMHC FRET	RanGTP-Imp inh	Hck-Nef inh	Runt-CBFb FRET	PfM18AAP inh-1	RBBP9 confirm	PfM18AAP inh-2	CTSL1 confirm	others
CCC(C)n1ncn(-c2ccc(N3CCN(c4ccc(O)cc4)CC3)cc2)c1=O (stereo unspecified)	0	23	-3	6	18	34*	·	-22	-5
O=C(CSc1ccc2ccccc2n1)c1ccccc1	18*	-3	11	6	-1	-13	4	·	·
O=C(Nc1ncn[nH]1)c1ccccc1O	-6	0	?	13	-2	23	·	·	·
COc1cccc(/C=N/NC(=O)N/N=C/c2cccc(OC)c2O)c1O	·	·	2	·	·	33*	·	2	-4
Clc1ccc(Nc2ccc(Cl)nn2)cc1	-12	-1	0	6	-2	-11	·	·	·
O=C(NNc1ccc([N+](=O)[O-])cc1)c1ccccc1F	-4	-4	·	23	-2	39*	·	16	9
CCc1ccc(NC(=O)NNC(=O)CCc2ccccc2)cc1	·	·	3	·	·	-1	·	·	·
COc1ccc(N(Cc2ccccc2)N=O)cc1	·	·	0	·	·	-4	·	·	·
COc1ccc2[nH]c(C)cc(=O)c2c1	3	4	-3	-7	0	0	·	·	·
O=c1c2ccccc2sn1-c1ccc(S(=O)(=O)N2CCCCC2)cc1	-6	·	6	0	·	12	·	·	·
Cc1ccc(Nc2nc(/N=C/NO)n[nH]2)cc1C	5	0	0	7	-2	33*	·	-4	-2
CN=c1scc(-c2ccccc2F)n1/N=C/c1ccc(O)c(O)c1O	33*	18	2	122*	44	31*	59*	·	·	Hck Nef conf=i
Cc1noc(C(=O)N2CCN(Cc3ccc4c(c3)OCO4)CC2)c1Cl	·	·	?	·	·	-4	·	·	·
O=C1C(C2=NC(c3ccccn3)C3C(=O)N(c4ccccc4)C(=O)C23)=C(O)c2ccccc21 (stereo unspecified)	60*	2	0	22	-4	71*	8	-30	2
Cn1c(N2CCOCC2)nc2c1c(=O)n(Cc1ccc(Cl)c(Cl)c1)c(=O)n2C	18*	-3	·	13	1	1	4	·	·
COCCn1c(=O)[nH]c2cc(C(=O)N3CCN(c4cccc(C)c4C)CC3)ccc2c1=O	·	·	-3	·	·	4	·	·	·
CCCNS(=O)(=O)c1ccc(OCC(=O)Nc2ccc3c(c2)OCCO3)c(C)c1	·	·	2	·	·	·	·	·	·
Cc1cc(=O)[nH]c2c(N=Nc3ccc(O)cc3)c(N)nn12	23*	-1	-4	-2	1	61*	34*	62*	6
CN(C)S(=O)(=O)c1cccc(NC(=S)N/N=C/c2ccc(O)c(O)c2O)c1	32*	9	4	91*	37	49*	51*	40*	1	Hck Nef conf=+
CN=c1scc(-c2ccco2)n1/N=C/c1ccc(O)c(O)c1	26*	9	-2	51*	7	59*	6	51*	2	Hck Nef conf=i
Cc1cccc(N2CCN(C(=O)Cn3sc4nc(C)cc(C)c4c3=O)CC2C)c1 (stereo unspecified)	19*	74*	2	1	-20	49*	34*	17	-3
O=C(Nc1ccc(NC(=O)c2cccnc2Cl)cc1)c1cccc(Cl)c1	·	·	1	·	·	-11	·	·	·
CCC(=O)N1CCc2cc(S(=O)(=O)CCC(=O)N(C)c3ccc(OC)cc3OC)ccc21	·	·	?	·	·	-1	·	·	·
CC(C)(C)c1ccc(OCCC(=O)Nc2ccc(N3CCOCC3)cc2N2CCOCC2)cc1	·	·	-2	·	·	·	·	·	·
COc1ccccc1NC(=O)NC1(C(=O)N2CCCCC2)CCCCC1	·	·	-3	·	·	1	·	·	·
SMILES	RBBP9 inhibitor	Runt-SMMHC FRET	RanGTP-Imp inh	Hck-Nef inh	Runt-CBFb FRET	PfM18AAP inh-1	RBBP9 confirm	PfM18AAP inh-2	CTSL1 confirm	others
CCCN(CCC)Cc1c(C(=O)N/N=C/c2c[nH]c3ccccc23)nnn1-c1nonc1N	·	·	2	·	·	5	·	·	·
O=c1c2cc(N3CCOCC3)ccc2[nH]c(=S)n1Cc1ccccc1Cl	0	-8	3	21	·	2	·	·	·
CCOc1ccccc1Oc1c(C)oc2c(CN3CCN(C)CC3)c(O)ccc2c1=O	-1	2	·	2	-1	-8	·	·	·
C=CCN=c1scc(C)n1/N=C/c1ccc(O)c(O)c1	23*	9	1	23	32	57*	24*	40*	9
C[C@@H]1CCCCO[C@@H](CN(C)C(=O)CCC(F)(F)F)[C@@H](C)CN([C@@H](C)CO)C(=O)c2cc(NC(=O)CCC(F)(F)F)ccc2O1	·	·	·	·	·	·	·	·	·	YIC counter=>50
O=c1ccc2[n+]([O-])c3ccc(O)cc3oc-2c1	+	9	?	51*	7	39*	-298	-37	4	Hck Nef conf=i
N#Cc1ccc(-c2ccccc2)nc1SCC(=O)c1cc2ccccc2oc1=O	30*	-20	1	17	6	34*	-57	-19	-1
O=[N+]([O-])c1ccc(Nc2c3ccccc3nc3ccccc23)cc1	16*	23	25*	22	48	11	12	·	·	YIC counter=>50
Cc1c(C#N)c(O)n(CCO)c(=O)c1N=Nc1ccccc1	-4	-70	-1	15	-11	2	·	·	·

Assay outcomes: PubChem BioAssay, several laboratories
